Source: PubChem BioAssay AID624290 (Broad Institute, 2012)
Values joined by “and” are separate entries in the source; they are usually repeats but may differ in a detail not shown here. Identical values can stand only once. Active and inactive are the calls of the source.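 Rule for the calls: active = compounds dimming the MITF-driven luciferase signal, with fitted AC50 at most twice the top tested dose; inconclusive = flat curves with moderate signal drop, or poor-quality fits; inactive = the rest.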

Tested on: SK-MEL-5 TRPM1-promoter luciferase reporter, 24 h
Experiment: decrease of TRPM1 reporter luminescence in SK-MEL-5 – cell-based, dry powder samples, set 2, MITF inhibitor project, dose response (AID 624290)
Procedure, shortened: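 material = SK-MEL-5 TRPM1-promoter luciferase reporter cells | timing = compound pinned one day after plating, 24 h exposure at 37 °C | signal = luciferase luminescence with SteadyGlo reagent, 5 min room-temperature incubation | evaluation = luminescence change reflecting TRPM1 promoter activity, decrease as inhibition | benchmarks = parthenolide as positive control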

COc1cccc(C2=C(NC(=O)c3ccccc3)C(=O)c3ccccc3C2=O)c1
AC50: 13.4 µM

COc1ccc(S(=O)(=O)N(C(C)=O)c2ccc(OC(C)=O)c3ccccc23)cc1[N+](=O)[O-]
AC50: 6.36 µM

O=C1C(NCCCN2CCOCC2)=C(Nc2ccccc2)C(=O)c2ccccc21
AC50: 7.78 µM

C=CCNC1=C(Nc2ccccc2)C(=O)c2ccccc2C1=O
AC50: 8.22 µM

O=C1C(NS(=O)(=O)c2ccc(Br)cc2)=C(N2CCOCC2)C(=O)c2ccccc21
AC50: 6.22 µM

CC(=O)N(C)C1=C(N2CCN(C)CC2)C(=O)c2ccccc2C1=O
AC50: 0.432 µM

CC(=O)NC1=C(c2cccc(Cl)c2)C(=O)c2ccccc2C1=O
AC50: 2.31 µM

COc1ccc(C(=O)NC2=C(c3ccccc3)C(=O)c3ccccc3C2=O)cc1
AC50: 4.99 µM

O=C(NC1=C(c2ccc(Oc3ccccc3)cc2)C(=O)c2ccccc2C1=O)c1ccccc1
AC50: > 70 µM (inactive)

O=C1C=C(Nc2ccccc2)C(=O)c2ccccc21
AC50: 4.03 µM

O=C1C(NS(=O)(=O)c2ccc(Br)cc2)=C(c2ccccc2)C(=O)c2ccccc21
AC50: 18.5 µM

NC1=C(NC(=O)c2ccccc2)C(=O)c2ccccc2C1=O
AC50: 3.65 µM

C=CCNC1=C(NCC=C)C(=O)c2ccccc2C1=O
AC50: > 70 µM (inactive)

C=CCNC1=C(N(C)C(C)=O)C(=O)c2ccccc2C1=O
AC50: 0.0779 µM

Cc1nc2ccccc2n1/N=C/c1ccc([N+](=O)[O-])s1
AC50: 1.98 µM

CCN(CC)CCCCNC1=C(Nc2ccccc2)C(=O)c2ccccc2C1=O
AC50: 5.75 µM

O=C(NC1=C(c2ccc(OC(F)(F)F)cc2)C(=O)c2ccccc2C1=O)c1ccco1
AC50: 14.8 µM

C=CCNC1=C(NS(=O)(=O)c2ccc(Br)cc2)C(=O)c2ccccc2C1=O
AC50: 6.19 µM

O=C1C(NS(=O)(=O)c2ccccc2)=C(N2CCOCC2)C(=O)c2ccccc21
AC50: 10.5 µM

O=C(NC1=C(c2ccc(OC(F)(F)F)cc2)C(=O)c2ccccc2C1=O)c1ccc(Br)cc1
AC50: 16.3 µM

NC1=C(c2ccccc2)C(=O)c2ccccc2C1=O
AC50: 5.86 µM

O=C(CNc1cccc2ccccc12)N/N=C/c1ccc([N+](=O)[O-])o1
AC50: 1.52 µM

C=CCNC1=C(N2CCOCC2)C(=O)c2ccccc2C1=O
AC50: 2.17 µM

O=C1C(Nc2ccccc2)=C(N2CCCCC2)C(=O)c2ccccc21
AC50: 9.81 µM

COc1ccc(C2=C(NC(C)=O)C(=O)c3ccccc3C2=O)cc1
AC50: 4.13 µM

NC1=CC(=O)c2ccccc2C1=O
AC50: 1.1 µM

COc1ccc(C2=C(NC(=O)c3ccc(OC)cc3-c3cccc(OC)c3)C(=O)c3ccccc3C2=O)cc1
AC50: > 70 µM (inactive)

O=C1C(NS(=O)(=O)c2ccc(Br)cc2)=C(c2ccc(OC(F)(F)F)cc2)C(=O)c2ccccc21
AC50: 10.4 µM

C=CCNC1=C(N2CCSCC2)C(=O)c2ccccc2C1=O
AC50: 5.12 µM

CCN1CCN(C2=C(Nc3ccccc3)C(=O)c3ccccc3C2=O)CC1
AC50: 2.34 µM

C=CCNC1=C(NCCCN2CCOCC2)C(=O)c2ccccc2C1=O
AC50: 10.5 µM

O=C1C(NS(=O)(=O)c2ccc(Br)cc2)=C(N2CCCCC2)C(=O)c2ccccc21
AC50: 10.5 µM

O=C(NC1=C(c2ccc(OC(F)(F)F)cc2)C(=O)c2ccccc2C1=O)c1ccccc1
AC50: 16.6 µM

CCN1CCN(C2=C(NS(=O)(=O)c3cccs3)C(=O)c3ccccc3C2=O)CC1
AC50: 2.8 µM

COc1ccc(C2=C(NC(=O)c3ccc(Cl)cc3)C(=O)c3ccccc3C2=O)cc1
AC50: 12.2 µM

COc1ccc(C2=C(NC(=O)c3ccc4ccccc4c3)C(=O)c3ccccc3C2=O)cc1
AC50: > 70 µM (inactive)

CC(=O)NC1=C(c2ccc(Oc3ccccc3)cc2)C(=O)c2ccccc2C1=O
AC50: 17 µM

COc1ccc(C(=O)NC2=C(c3ccc(OC(F)(F)F)cc3)C(=O)c3ccccc3C2=O)cc1
AC50: 34.1 µM

O=C(NC1=C(c2ccccc2)C(=O)c2ccccc2C1=O)c1ccc(Br)cc1
AC50: 9.43 µM

CCN1CCN(C2=C(N(C)C(C)=O)C(=O)c3ccccc3C2=O)CC1
AC50: 0.561 µM

O=C(NC1=C(Cl)C(=O)c2ccccc2C1=O)c1ccccc1
AC50: 0.806 µM

O=C1C(NS(=O)(=O)c2ccc(Br)s2)=C(N2CCOCC2)C(=O)c2ccccc21
AC50: 10.5 µM

CN1CCN(C2=C(NS(=O)(=O)c3ccc(Br)cc3)C(=O)c3ccccc3C2=O)CC1
AC50: 1.59 µM

O=C(NC1=C(N2CCCCC2)C(=O)c2ccccc2C1=O)c1ccccc1
AC50: > 32 µM (inactive)

O=C1C(NS(=O)(=O)c2ccc(Br)s2)=C(N2CCSCC2)C(=O)c2ccccc21
AC50: 12.1 µM

CC(=O)NC1=C(c2ccc3c(c2)oc2ccccc23)C(=O)c2ccccc2C1=O
AC50: 1.04 µM

CN1CCN(C2=C(NS(=O)(=O)c3ccccc3)C(=O)c3ccccc3C2=O)CC1
AC50: 0.984 µM

C[C@@H](NC1=C(Nc2ccccc2)C(=O)c2ccccc2C1=O)c1ccccc1
AC50: 6.71 µM

CCN1CCN(C2=C(NC(=O)c3ccccc3)C(=O)c3ccccc3C2=O)CC1
AC50: 0.714 µM

C=CCNC1=C(N2CCCCC2)C(=O)c2ccccc2C1=O
AC50: 0.614 µM

NC1=C(c2ccc(OC(F)(F)F)cc2)C(=O)c2ccccc2C1=O
AC50: 20.9 µM

CCN1CCN(C2=C(NC(=O)c3ccc(Br)cc3)C(=O)c3ccccc3C2=O)CC1
AC50: 0.433 µM

O=C(NC1=C(N2CCSCC2)C(=O)c2ccccc2C1=O)c1ccc(Br)cc1
AC50: 6.2 µM

COc1cccc(-c2cc(C(=O)NC3=C(Cl)C(=O)c4ccccc4C3=O)ccc2OC)c1
AC50: 2.5 µM

COC1=C(NS(=O)(=O)c2ccccc2)C(=O)c2ccccc2C1=O
AC50: 4.56 µM

C=CCNC1=C(N2CCN(C)CC2)C(=O)c2ccccc2C1=O
AC50: 4.58 µM

O=C1C(NS(=O)(=O)c2ccccc2)=C(N2CCCCC2)C(=O)c2ccccc21
AC50: 21.5 µM

CN1CCN(C2=C(NC(=O)c3ccccc3)C(=O)c3ccccc3C2=O)CC1
AC50: 0.524 µM

O=C(NC1=C(c2ccccc2)C(=O)c2ccccc2C1=O)c1ccco1
AC50: 6.33 µM

O=C1C(Nc2ccccc2)=C(NS(=O)(=O)c2ccccc2[N+](=O)[O-])C(=O)c2ccccc21
AC50: 17.9 µM

O=C1C(Nc2ccccc2)=C(N2CCOCC2)C(=O)c2ccccc21
AC50: 7.25 µM and 6.91 µM

COc1ccc(C2=C(NC(=O)c3ccccc3Cl)C(=O)c3ccccc3C2=O)cc1
AC50: 4.92 µM

O=C(NC1=C(N2CCSCC2)C(=O)c2ccccc2C1=O)c1ccccc1
AC50: 3.07 µM

O=C1C(NS(=O)(=O)c2cccs2)=C(N2CCOCC2)C(=O)c2ccccc21
AC50: 10.2 µM

Cc1ccc(C(=O)NC2=C(c3ccccc3)C(=O)c3ccccc3C2=O)o1
AC50: 4.25 µM

CCN(CC)CCCNC1=C(N(C)C(C)=O)C(=O)c2ccccc2C1=O
AC50: 0.823 µM

COc1ccc(C2=C(NC(=O)c3cccc(OC)c3)C(=O)c3ccccc3C2=O)cc1
AC50: 7.97 µM

O=C(NC1=C(N2CCN(c3ccccc3)CC2)C(=O)c2ccccc2C1=O)c1ccccc1
AC50: 17.1 µM

CCN(CC)CCNC1=C(Nc2ccccc2)C(=O)c2ccccc2C1=O
AC50: 1.66 µM

COc1ccc(C2=C(N)C(=O)c3ccccc3C2=O)cc1
AC50: 35.1 µM

COc1ccc(C2=C(NC(=O)c3ccccc3OC)C(=O)c3ccccc3C2=O)cc1
AC50: 25.4 µM

CCN1CCN(C2=C(NS(=O)(=O)c3ccc(Br)cc3)C(=O)c3ccccc3C2=O)CC1
AC50: 4.27 µM

CCN1c2ccccc2NC2N=C(OC)C(c3ccccc3)C21 (stereo not drawn)
AC50: 2.44 µM

O=C1C(NS(=O)(=O)c2ccc(Br)cc2)=C(N2CCN(c3ccccc3)CC2)C(=O)c2ccccc21
AC50: 21.3 µM

O=C(NC1=C(c2ccc(OC(F)(F)F)cc2)C(=O)c2ccccc2C1=O)c1ccccc1F
AC50: 12 µM

C=CCNC1=C(NC(=O)c2ccccc2)C(=O)c2ccccc2C1=O
AC50: 17.5 µM

CC(=O)NC1=C(c2ccc(Cl)cc2)C(=O)c2ccccc2C1=O
AC50: 4.56 µM

COc1ccc(C(=O)NC2=C(c3ccc(OC)cc3)C(=O)c3ccccc3C2=O)cc1
AC50: 5.86 µM

O=C(NC1=C(N2CCOCC2)C(=O)c2ccccc2C1=O)c1ccccc1
AC50: 5.21 µM

CN1CCN(C2=C(NS(=O)(=O)c3cccs3)C(=O)c3ccccc3C2=O)CC1
AC50: 1.94 µM

O=C(NC1=C(N2CCOCC2)C(=O)c2ccccc2C1=O)c1ccc(Br)cc1
AC50: 4.96 µM

C=CCNC1=C(N2CCN(CC)CC2)C(=O)c2ccccc2C1=O
AC50: 4.69 µM

CC(=O)NC1=C(c2ccccc2)C(=O)c2ccccc2C1=O
AC50: 4.94 µM

O=C1C(NS(=O)(=O)c2ccc(Br)cc2)=C(N2CCSCC2)C(=O)c2ccccc21
AC50: 13.9 µM

C=CCNC1=C(NCCN(CC)CC)C(=O)c2ccccc2C1=O
AC50: 1.88 µM

CN1CCN(C2=C(NS(=O)(=O)c3ccc(Br)s3)C(=O)c3ccccc3C2=O)CC1
AC50: 2.53 µM

O=C1C(NS(=O)(=O)c2ccc(Br)s2)=C(N2CCCCC2)C(=O)c2ccccc21
AC50: 16.6 µM

CN1CCN(C2=C(NC(=O)c3ccc(Br)cc3)C(=O)c3ccccc3C2=O)CC1
AC50: 0.685 µM

CCN1CCN(C2=C(NS(=O)(=O)c3ccc(Br)s3)C(=O)c3ccccc3C2=O)CC1
AC50: 2.97 µM

CN1CCN(C2=C(Nc3ccccc3)C(=O)c3ccccc3C2=O)CC1
AC50: 4.21 µM

CC(=O)N(C)C1=C(N2CCCCC2)C(=O)c2ccccc2C1=O
AC50: 0.576 µM

Cc1ccc(C(=O)NC2=C(c3ccc(OC(F)(F)F)cc3)C(=O)c3ccccc3C2=O)o1
AC50: 12.4 µM

CC1CCN(CC(CS(=O)(=O)c2ccc([N+](=O)[O-])cc2)N2CCC(C)CC2)CC1 (stereo not drawn)
AC50: 3.87 µM

O=C1C(NS(=O)(=O)c2cccs2)=C(N2CCCCC2)C(=O)c2ccccc21
AC50: 21.3 µM

O=C(NC1=C(c2ccccc2)C(=O)c2ccccc2C1=O)c1ccccc1
AC50: 3.73 µM

C=CCNC1=C(NS(=O)(=O)c2cccs2)C(=O)c2ccccc2C1=O
AC50: 16 µM

COc1ccc(C2=C(NC(=O)c3cccc(Cl)c3)C(=O)c3ccccc3C2=O)cc1
AC50: 15.1 µM

C=CCNC1=C(NCCCN(CC)CC)C(=O)c2ccccc2C1=O
AC50: 2.17 µM

CC(=O)N(C)C1=C(N2CCOCC2)C(=O)c2ccccc2C1=O
AC50: 2.04 µM

C=CCNC1=C(Cl)C(=O)c2ccccc2C1=O
AC50: 2.22 µM and 1.94 µM

C=C1C(=O)OC2C1CC/C(C)=C\CCC1(C)OC21 (stereo not drawn)
AC50: 5.01 µM

CCN(CC)CCCNC1=C(Nc2ccccc2)C(=O)c2ccccc2C1=O
AC50: 2.01 µM

O=C1C(Nc2ccccc2)=C(N2CCSCC2)C(=O)c2ccccc21
AC50: 11.9 µM
